CHRM5 agonist = agonists of human muscarinic M5 receptor (CHRM5); P08912; CHO-K1 hM5 cells, Fluo-8 calcium fluorescence; 0% DMSO wells, 100% maximal acetylcholine response; activation, % at 3 µM; 360,000 compounds, 0.19% hits; AID 624037;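 active = activation above the run's mean over test compounds plus 3 SD, cut at about 23% in these data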;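 note: signal is peak over basal fluorescence ratio across the kinetic read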
Target sequence (P08912 whole entry, looked up): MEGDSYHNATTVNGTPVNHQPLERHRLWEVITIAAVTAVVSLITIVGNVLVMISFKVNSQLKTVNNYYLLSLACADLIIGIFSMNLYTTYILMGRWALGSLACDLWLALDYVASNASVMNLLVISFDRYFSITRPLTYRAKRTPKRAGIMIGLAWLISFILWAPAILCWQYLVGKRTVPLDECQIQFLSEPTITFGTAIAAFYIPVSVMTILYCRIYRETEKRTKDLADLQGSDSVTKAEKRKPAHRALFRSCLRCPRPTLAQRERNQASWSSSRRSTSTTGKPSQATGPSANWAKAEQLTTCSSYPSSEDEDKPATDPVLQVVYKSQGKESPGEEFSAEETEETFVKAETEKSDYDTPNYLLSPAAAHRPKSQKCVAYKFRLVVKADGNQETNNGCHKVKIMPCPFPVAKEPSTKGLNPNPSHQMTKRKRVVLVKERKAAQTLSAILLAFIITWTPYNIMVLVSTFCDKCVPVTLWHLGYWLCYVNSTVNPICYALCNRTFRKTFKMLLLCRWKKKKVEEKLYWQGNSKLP
CHRM5 PAM = positive allosteric modulators of human muscarinic M5 receptor. P08912. CHO-K1 hM5, Fluo-8 calcium, ACh EC20 PAM; 0% = ACh EC20, 100% = ACh EC100. activation, % at 3 µM. 360,000 compounds, 0.3% hits. AID 624038;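 active = activation above the run cutoff, the mean activation of all test compounds plus 3 SD, cut at about 18% in these data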
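Assay system: CHO-K1 hM5 cells / Incubation: Fluo-8 loading 80 min at 37 °C plus 30 min room temperature / Technique: Fluo-8 calcium dye fluorescence, kinetic read / Repeats: single replicate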
CHRM5 antagonist = blocks acetylcholine activation of human M5 receptor. inhibition, % at 3 µM. 360,000 compounds, 0.59% hits. AID 624040. P08912. CHO-hM5 cells, Fluo-8 calcium fluorescence, ACh EC80;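 active = inhibition above a per-plate cutoff, the mean of that plate's test compounds plus 3 SD, cut at about 27% in these data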
CHRM4 agonist = agonists of human muscarinic M4 receptor (CHRM4). P08173. CHO-K1 hM4/Gqi5, Fluo-8 calcium fluorescence; vehicle 0%, full acetylcholine response 100%. activation, % at 3 µM. 360,000 compounds, 0.14% hits. AID 624127;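 active = activation above the run mean over all test wells plus 3 SD, cut at about 32% in these data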;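 note: peak over basal fluorescence ratio per well then scaled between controls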
CHRM4 antagonist = CHRM4 antagonism in calcium assay; CHO-hM4 cells, ACh EC80, Fluo-8 calcium fluorescence; AID 624125; 360,000 compounds, 0.73% hits; inhibition, % at 3 µM; P08173;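 active = inhibition above its plate's cutoff, the mean inhibition of sample wells plus 3 SD, cut at about 27% in these data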
CHRM4 PAM = CHRM4 positive allosteric modulation; CHO-K1 hM4/Gqi5, Fluo-8 calcium fluorescence, ACh EC20; 0% = ACh EC20, 100% = maximal ACh; activation, % at 3 µM; 360,000 compounds, 0.4% hits; AID 624126;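 active = activation above its plate's cutoff, the mean activation of sample wells plus 3 SD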
Each line names hits and unclear results; the compound was inactive in the other large screens; ! = a repeat was not active. In the library only some 1.8% were active in any assay of this set; here they are far more common.

COc1ccc(NC2=NCCC(=O)N2Cc2cccs2)cc1	none
C[C@H](NC(=O)[C@@H]1Cc2ccccc2CN1)C(=O)Nc1ccc2c(c1)OCCO2	CHRM5 PAM 20
O=C(Nc1ccccc1-c1ccccc1)NC1CC2CCCC(C1)N2Cc1ccc(F)cc1 (stereo unspecified)	CHRM5 antagonist 34, CHRM4 antagonist 58
CCN(CC)CCNC(=O)c1ccc(NC(=O)c2ccc(S(=O)(=O)N3CCCC3)cc2)cc1	none
COc1ccc(-c2nc3c4ccccc4ccn3c2Cc2ccccc2)cc1OC	none
COc1ccccc1CNc1nc(NCCN2CCNC2=O)c2sccc2n1	none
O=C(OCC(=O)N1N=C(c2ccc(Cl)cc2)CC1c1ccco1)c1cccnc1 (stereo unspecified)	CHRM5 PAM 18
O=[N+]([O-])c1ccccc1Nc1cccnc1	none
C=CCn1c(SCc2ccc(C(=O)Nc3nccs3)cc2)nnc1-c1ccc(C)c(Cl)c1	CHRM5 antagonist 27
Cc1cc(/C=C2\C(=N)N3N=C(c4ccco4)SC3=NC2=O)c(C)n1Cc1ccccc1	none
N#C/C(=C\c1cc(Cl)cc(Cl)c1O)C(=O)NC1CCCCC1	none
COc1cccc(/C=N/NC(=O)c2cccc3ccccc23)c1OC	none
Nc1ncnc2c1ncn2C1CCCO1 (stereo unspecified)	CHRM5 agonist 28
Cc1cc(C)nc(NS(=O)(=O)c2ccc(NC(=O)C(C)C)cc2)n1	CHRM4 antagonist 62
O=C(c1ccc([N+](=O)[O-])cc1)N1CCN(C(=O)C2CCCCC2)CC1	none
CCN(CC)C(=O)C1CCN(Cc2ccc(Br)cc2)CC1	CHRM4 antagonist 32
C=CCN1C(=O)C(Cc2ccc(SC(F)F)cc2)SC1=Nc1ccc(C(=O)O)cc1 (stereo unspecified)	CHRM5 antagonist 27.2
CC(O)(C#CCN1CCOCC1)c1ccccc1 (stereo unspecified)	none
O=C(Sc1cccc2cccnc12)c1ccccc1Br	CHRM4 antagonist 38.6
CCOC(=O)[C@@H]1[C@H]2COc3ccccc3[C@@H]2N2C(=O)N(c3cccc(Cl)c3)C(=O)[C@]12C	none
N#CCCN(C(=O)COC(=O)c1ccc(CNS(=O)(=O)c2ccc(F)c(Cl)c2)cc1)c1ccc(F)cc1	CHRM4 antagonist 50
Cc1c(Cl)sn(-c2ccc(Cl)cc2)c1=O	CHRM4 antagonist 38
O=C(NCCCn1ccnc1)c1cc2ccccc2o1	none
Nc1ccccc1-c1nnc(SCC(=O)Nc2ccccc2OC(F)F)[nH]c1=O	none
CCCc1cc(C(=O)NNC(=S)NCc2ccccc2)cs1	none
Cc1ccccc1-n1c(SCC(=O)N2CCCC2)nnc1-c1ccccn1	CHRM5 PAM 19
COC(=O)C1=C(C)N(CCc2ccc(OC)c(OC)c2)C(=O)C1	CHRM5 PAM 27.9
Cc1ccc(-n2c(C)nn(CCOc3ccccc3)c2=O)cc1	none
Cc1ccc(CONC(=O)c2cccc([N+](=O)[O-])c2)cc1	none
C/C=C(\C)C(=O)NCCN1C2=NC[C@@H](C)N2C[C@H]1Cc1ccc(O)cc1	CHRM4 PAM 30
CCCC(C)c1nnc(NC(=O)C2CCCO2)s1 (stereo unspecified)	CHRM4 antagonist 30
O=C1NC[C@@H](CCCCN2C[C@H](Cc3ccccc3)N(Cc3ccccc3)C(=O)C2=O)N(CC2CCCCC2)C1=O	none
O=C(Nc1ccccn1)c1ccc2ccccc2c1O	CHRM5 PAM 19
CSc1nc(N)nc(SCC(=O)Nc2ccc(Cl)cc2)c1C#N	none
CC1(OC(=O)C2CCCC2)C(=O)C=C2C=C(c3ccsc3)N(CCCCO)C=C2C1=O (stereo unspecified)	none
CCN(CCn1cccn1)C(=O)CCc1nnc(-c2ccc3c(c2)OCO3)o1	CHRM5 PAM 21.7
Cc1ccc(OCCCC(=O)N(C)CC(=O)Nc2ccccc2Cl)cc1	none
O=C(NCCSCc1ccccc1)c1ccc(C2SCC(=O)N2Cc2ccccc2)cc1 (stereo unspecified)	CHRM4 antagonist 34
CC(C)OC(=O)Nc1ccc2c(c1)N(C(=O)N1CCN(C)CC1)c1ccccc1CC2	CHRM5 antagonist 46, CHRM4 antagonist 28
Cn1cc(S(=O)(=O)NCc2ccc3c(c2)OCO3)c(C(F)(F)F)n1	none
CCCCNC(=O)N(C)c1nncnc1C(=O)NC	CHRM5 PAM 26
CC(C)CN(C(=O)CN(C)S(=O)(=O)c1ccc(Cl)cc1)C1CCS(=O)(=O)C1 (stereo unspecified)	none
CCOc1ccc(Oc2c(/C=N/NC(=O)C3CC3)c(C)nn2-c2ccccc2)cc1	none
COc1ccc(C2CC(=O)C(C=NCCO)=C(O)C2)cc1 (stereo unspecified)	CHRM5 PAM 19
CN(C)c1ccc(NC(=O)CN2CCC(N3CCCCC3)CC2)cc1	CHRM5 PAM 24
COc1ccc(C2C(C(=O)N3CCN(C)CC3)c3ccccc3C(=O)N2C2CCCCC2)cc1 (stereo unspecified)	CHRM5 PAM 22.2, CHRM4 PAM 22.4
CCCCCC(=O)Nc1cc(S(=O)(=O)N2CCCCC2)ccc1N1CCOCC1	none
COc1ccc(CN(CC(=O)NCc2ccc3c(c2)OCO3)C(=O)c2csnn2)cc1	none
COc1ccc(OC)c(CN2C(=O)CN(S(C)(=O)=O)CC2(C)C(=O)Nc2c(C)cccc2C)c1 (stereo unspecified)	none
O=c1[nH]c(C2CCN(S(=O)(=O)c3ccc(S(=O)(=O)NC4CC4)cc3)CC2)nc2c1nnn2Cc1ccc(F)cc1	none
CCN1CCN(CCNC(=O)c2ccc(/C=C3/Sc4ccccc4N(Cc4ccccc4C)C3=O)cc2)CC1	CHRM4 agonist 33
Cc1ccc(-c2ccc(CN3C(C(C)C)C(=O)N(Cc4cn(CCC5OCCO5)nn4)CCS3(=O)=O)cc2)c(C)c1 (stereo unspecified)	none
NC(=O)c1nnn(-c2nonc2N)c1-c1ccc([N+](=O)[O-])cc1	none
CC(C)N1CCN(C(=O)c2ccc(NC(=O)c3ccc(Br)o3)cc2)CC1	CHRM5 PAM 20
CC[n+]1c(/C=C/N(C)c2ccccc2)n(-c2ccccc2)c2ccc(-c3nc4ccccc4s3)cc21	CHRM4 antagonist 58
Cc1ccc(NC(=O)c2sc(N)nc2C)cc1	none
Fc1ccc(-n2c(CN3CCCCC3)n[nH]c2=S)cc1	CHRM5 PAM 21

Screening results: PubChem BioAssay, The Scripps Research Institute Molecular Screening Center
